Drawing on ChEMBL document CHEMBL4118065, “Design, synthesis and antimycobacterial activity of novel imidazo[1,2-a]pyridine-3-carboxamide derivatives” (Eur J Med Chem, 2017), this text covers CC50, MIC90 and selectivity ratio for 40 compounds.

In brackets after ≈: the same amount, converted by molar mass.

By CC50 is commonly meant the concentration that lowers cell viability or growth by half. As a reminder, the MIC90 is the lowest concentration that inhibits either 90% of growth or 90% of the strains tested, depending on the study.

Tested on in one series: not listed separately
Briefly: Cytotoxicity against African green monkey Vero cells assessed as decrease in cell viability after 72 hrs by MTT assay. It counts as cell-based. Particulars: chlorocebus sabaeus. The procedure, abridged:
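Vero cells grown in MEM with Earle's salts plus 10% FBS, 37 °C, 5% CO2; seeded at 1 × 10⁴ cells per well, allowed 24 h recovery, then medium replaced with assay medium with or without compound (1000 to 4 μg/mL). After 72 h exposure, viability read by MTT; CC50 calculated by Bliss analysis.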
`Cc1ccc2nc(C)c(C(=O)NCCNc3ccc(C(C)(C)C)cc3)n2c1`: the CC50 at 72 h was 57.6 µM.
The same measure, in the same setting: the figure for `COc1ccc(NCCNC(=O)c2c(C)nc3ccc(C)cn23)cc1` is 193 µM.

In a further series the test system is Mycobacterium tuberculosis. Briefly: Antimycobacterial activity against Mycobacterium tuberculosis H37Rv ATCC 27294 after 7 days by microplate Alamar blue assay. It counts as functional. The note with it: H37Rv ATCC 27294, 168 h. The essentials: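 MABA against replicating M. tuberculosis. Cells grown to late log phase (70–100 Klett units) in 7H9 broth with 0.2% glycerol, 0.05% Tween 80 and 10% ADC. They were washed in PBS, filtered (8 µm) and frozen. Twofold compound dilutions received 2×10^5 CFU per well at 37 °C. Tween 80 and Alamar blue were added on day 7, then 16–24 h more. Fluorescence read at 530/590 nm. MIC = lowest concentration giving ≥90% fluorescence reduction versus bacterium-only controls.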
In general terms: Alamar Blue is a resazurin reagent that responds to reducing activity.
`Cc1ccc2nc(C)c(C(=O)N3CCN(c4ccccc4)CC3)n2c1` had an MIC90 of 95.4 µM (≈ 31.9 µg/mL).
For the compound `Cc1ccc2nc(C)c(C(=O)NCCNc3ccccc3F)n2c1`, the MIC90 stood at 0.76 µM (≈ 0.248 µg/mL).
Consider `Cc1ccc2nc(C)c(C(=O)NCCNc3ccc(C(C)(C)C)cc3)n2c1`, for which the MIC90 is 0.041 µM (≈ 0.0149 µg/mL).
The same measure, in the same setting: the figure for `Cc1ccc2nc(C)c(C(=O)NCCNc3ccccc3)n2c1` is 0.81 µM (≈ 0.25 µg/mL).
Still for that read-out and setting: the figure for `Cc1ccc(N2CCN(C(=O)c3c(C)nc4ccc(C)cn34)CC2)cc1` is 46 µM (≈ 16 µg/mL); for `Cc1ccc2nc(C)c(C(=O)NCCNc3cccc(C(F)(F)F)c3)n2c1` it is 5.31 µM (≈ 2 µg/mL).
`Cc1ccc2nc(C)c(C(=O)NCCNc3ccc(F)cc3)n2c1` displayed an MIC90 of 1.53 µM (≈ 0.499 µg/mL).
As to `COc1ccc(NCCNC(=O)c2c(C)nc3ccc(C)cn23)cc1`, the MIC90 is 0.044 µM (≈ 0.0149 µg/mL).
Still for that read-out and setting: for `Cc1ccc2nc(C)c(C(=O)NCCCOc3ccc(Br)cc3)n2c1` the value was 0.62 µM (≈ 0.249 µg/mL); for `Cc1ccc2nc(C)c(C(=O)NCCNc3ccc(C)c(C)c3)n2c1`, 0.18 µM (≈ 0.0606 µg/mL); for `Cc1ccc2nc(C)c(C(=O)N3CCN(c4ccc(F)cc4)CC3)n2c1`, 90.3 µM (≈ 31.8 µg/mL).
With `Cc1ccc2nc(C)c(C(=O)N3CCC(c4ccc(F)cc4)CC3)n2c1`, the MIC90 was 90.3 µM (≈ 31.7 µg/mL).
In turn, `Cc1ccc2nc(C)c(C(=O)N3CCN(c4ccc([N+](=O)[O-])cc4)CC3)n2c1` displayed an MIC90 of 84.4 µM (≈ 32 µg/mL).
Still for that read-out and setting: the figure for `Cc1ccc2nc(C)c(C(=O)NCCCNc3ccccc3)n2c1` is 6.21 µM (≈ 2 µg/mL); for `Cc1ccn2c(C(=O)NCCCNc3ccccc3)c(C)nc2c1` it is 12.4 µM (≈ 4.01 µg/mL); for `CO[C@H]1/C=C/O[C@@]2(C)Oc3c(C)c(O)c4c(O)c(c(/C=N/N5CCN(C)CC5)c(O)c4c3C2=O)NC(=O)/C(C)=C\C=C\[C@H](C)[C@H](O)[C@@H](C)[C@@H](O)[C@@H](C)[C@H](OC(C)=O)[C@@H]1C` [RIFAMPIN] it is 0.071 µM (≈ 0.0584 µg/mL).
The same measure, in the same setting: the figure for `Cc1ccc2nc(C)c(C(=O)NCCNc3ccc(Cl)c(F)c3)n2c1` is 1.39 µM (≈ 0.502 µg/mL).
Same read-out and setting: the figure for `Cc1ccc2nc(C)c(C(=O)NCCNc3ccc(C(F)(F)F)cc3)n2c1` is 42.5 µM (≈ 16 µg/mL); for `Cc1ccc2nc(C)c(C(=O)N3CCN(c4ccccc4F)CC3)n2c1` it is > 90 µM; for `Cc1ccc2nc(C)c(C(=O)NCCCNc3ccc(C(C)(C)C)cc3)n2c1` it is 1.32 µM (≈ 0.5 µg/mL).
`Cc1ccc2nc(C)c(C(=O)NCCOCc3ccc(Br)cc3)n2c1` returned an MIC90 of 0.62 µM (≈ 0.249 µg/mL).
Still for that read-out and setting: for `Cc1ccc2nc(C)c(C(=O)NCCOCc3ccccc3)n2c1` the value was 1.93 µM (≈ 0.624 µg/mL).
With `Cc1ccc2nc(C)c(C(=O)N3CCN(c4ccncc4)CC3)n2c1`, the MIC90 worked out at 95 µM (≈ 31.9 µg/mL).
Turning to `Cc1ccc2nc(C)c(C(=O)NCCCNc3ccc([N+](=O)[O-])cc3)n2c1`, the MIC90 was > 87 µM.
Same read-out and setting: for `Cc1ccc2nc(C)c(C(=O)NCCOc3ccc(Br)cc3)n2c1` the value was 0.038 µM (≈ 0.0148 µg/mL); for `Cc1ccc2nc(C)c(C(=O)N3CCN(c4ccccn4)CC3)n2c1`, > 95 µM; for `Cc1ccc2nc(C)c(C(=O)NCCN3CCN(c4ccccc4)CC3)n2c1`, 0.66 µM (≈ 0.249 µg/mL).
With `Cc1ccc2nc(C)c(C(=O)N3CCN(c4ccc(F)cc4F)CC3)n2c1`, the MIC90 was > 86 µM.
On the same count and under the same terms, the figure for `Cc1ccc2nc(C)c(C(=O)N3CCN(c4ccc(Cl)cc4)CC3)n2c1` is 43.5 µM (≈ 16 µg/mL); for `NNC(=O)c1ccncc1` [ISONIAZID] it is 0.36 µM (≈ 0.0494 µg/mL); for `COc1ccc(N2CCN(C(=O)c3c(C)nc4ccc(C)cn34)CC2)cc1` it is > 87 µM.
On the same count and under the same terms, the figure for `Cc1ccc2nc(C)c(C(=O)N3CCN(c4ccc(Br)cc4)CC3)n2c1` is > 77 µM; for `Cc1ccc2nc(C)c(C(=O)NCCNc3ccc([N+](=O)[O-])cc3)n2c1` it is > 90 µM; for `Cc1ccc2nc(C)c(C(=O)NCCNc3ccc(Br)cc3)n2c1` it is 0.64 µM (≈ 0.248 µg/mL).
`Cc1ccc2nc(C)c(C(=O)NCCNCc3ccc(Br)cc3)n2c1` came in with an MIC90 of 9.97 µM (≈ 4 µg/mL).
On the same count and under the same terms, for `Cc1ccn2c(C(=O)NCCCNc3ccc(C(C)(C)C)cc3)c(C)nc2c1` the value was 10.6 µM (≈ 4 µg/mL); for `Cc1ccc2nc(C)c(C(=O)NCCNCc3ccccc3)n2c1`, 49.6 µM (≈ 16 µg/mL).
As to `Cc1ccc2nc(C)c(C(=O)NCCCNc3ccc(F)cc3)n2c1`, the MIC90 amounted to 1.47 µM (≈ 0.5 µg/mL).
Still for that read-out and setting: the figure for `COc1ccc(NCCNC(=O)c2c(C)nc3cc(C)ccn23)cc1` is 47.3 µM (≈ 16 µg/mL); for `Cc1ccn2c(C(=O)NCCCNc3ccc([N+](=O)[O-])cc3)c(C)nc2c1` it is > 87 µM.

Tested on in the next series: not listed separately
The experiment in a line: Selectivity index, ratio of CC50 for African green monkey Vero cells to MIC=>90 for Mycobacterium tuberculosis H37Rv ATCC 27294. It counts as toxicity. Particulars: read-out: Selectivity Index. The procedure, abridged:
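Vero cells in MEM with Earle's salts and 10% FBS, 37 °C, 5% CO₂. Seeded at 1×10⁴ cells/well and recovered 24 h. Exposed to compound at 1000 to 4 μg/mL for 72 h. Viability by MTT. CC50 by Bliss analysis. SI is CC50 divided by MABA MIC against H37Rv ATCC 27294.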
With `Cc1ccc2nc(C)c(C(=O)NCCNc3ccc(C(C)(C)C)cc3)n2c1`, the selectivity ratio was 1400.
On the same count and under the same terms, the figure for `COc1ccc(NCCNC(=O)c2c(C)nc3ccc(C)cn23)cc1` is 4400.
